The nature of data set [1]: Growth inhibition of human Jurkat T cells at 10 uM after 48 hrs by WST1 assay. The data set is classed as cell-based. In outline:
(§1)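 Jurkat T cells were seeded at 5.10⁴ cells per well and exposed to serial compound dilutions for 48 h at 37 °C and 5% CO₂. Part of the medium was removed, WST-1 tetrazolium salt was added, and cells were incubated further. Absorbance was read at 450 nm. Results are % cytotoxicity at each concentration, with CC₅₀ calculated.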
On the technique in general: Tetrazolium assays rely on reduction of a dye to a coloured formazan, in cell work by metabolically active cells.

Data set [2] addresses Ribosomal protein S6 kinase alpha-6 (Homo sapiens) (UniProt Q9UK32). Nature of the data set: Binding affinity to RSK4 (unknown origin) at 10 uM relative to control.
The nature of data set [3]: Immunosuppressive activity in human RPMI1788 cells cocultured with human PBMC assessed as inhibition of [3H]thymidine incorporation incubated for 6 days prior to [3H]thymidine addition measured after 18 hrs by liquid scintillation counting. It counts as functional, cell-based. Particulars: RPMI-1788. The method in brief:
(§2)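 Effector PBMCs from heparinized healthy-donor blood were isolated over Lymphoprep and held at 1.2 × 10⁶ cells/mL in RPMI-1640 with 10% heat-inactivated FCS. Mitomycin-treated stimulator cells were at 0.45 × 10⁶ cells/mL. Cells were mixed with diluted compound and cultured at 37 °C, 5% CO₂. (methyl-³H)thymidine was added for the final 18 h, and filter-harvested cpm were counted by scintillation. Compounds were screened at one concentration, then dose-response IC₅₀ was determined. Values are means of two independent experiments.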

In data set [4] the target is Tyrosine-protein kinase JAK1 (Homo sapiens) (UniProt P23458). Nature of the data set: Binding affinity to JAK1 (unknown origin) at 10 uM relative to control.
Tyrosine-protein kinase JAK1 (Homo sapiens), sequence (P23458 whole entry): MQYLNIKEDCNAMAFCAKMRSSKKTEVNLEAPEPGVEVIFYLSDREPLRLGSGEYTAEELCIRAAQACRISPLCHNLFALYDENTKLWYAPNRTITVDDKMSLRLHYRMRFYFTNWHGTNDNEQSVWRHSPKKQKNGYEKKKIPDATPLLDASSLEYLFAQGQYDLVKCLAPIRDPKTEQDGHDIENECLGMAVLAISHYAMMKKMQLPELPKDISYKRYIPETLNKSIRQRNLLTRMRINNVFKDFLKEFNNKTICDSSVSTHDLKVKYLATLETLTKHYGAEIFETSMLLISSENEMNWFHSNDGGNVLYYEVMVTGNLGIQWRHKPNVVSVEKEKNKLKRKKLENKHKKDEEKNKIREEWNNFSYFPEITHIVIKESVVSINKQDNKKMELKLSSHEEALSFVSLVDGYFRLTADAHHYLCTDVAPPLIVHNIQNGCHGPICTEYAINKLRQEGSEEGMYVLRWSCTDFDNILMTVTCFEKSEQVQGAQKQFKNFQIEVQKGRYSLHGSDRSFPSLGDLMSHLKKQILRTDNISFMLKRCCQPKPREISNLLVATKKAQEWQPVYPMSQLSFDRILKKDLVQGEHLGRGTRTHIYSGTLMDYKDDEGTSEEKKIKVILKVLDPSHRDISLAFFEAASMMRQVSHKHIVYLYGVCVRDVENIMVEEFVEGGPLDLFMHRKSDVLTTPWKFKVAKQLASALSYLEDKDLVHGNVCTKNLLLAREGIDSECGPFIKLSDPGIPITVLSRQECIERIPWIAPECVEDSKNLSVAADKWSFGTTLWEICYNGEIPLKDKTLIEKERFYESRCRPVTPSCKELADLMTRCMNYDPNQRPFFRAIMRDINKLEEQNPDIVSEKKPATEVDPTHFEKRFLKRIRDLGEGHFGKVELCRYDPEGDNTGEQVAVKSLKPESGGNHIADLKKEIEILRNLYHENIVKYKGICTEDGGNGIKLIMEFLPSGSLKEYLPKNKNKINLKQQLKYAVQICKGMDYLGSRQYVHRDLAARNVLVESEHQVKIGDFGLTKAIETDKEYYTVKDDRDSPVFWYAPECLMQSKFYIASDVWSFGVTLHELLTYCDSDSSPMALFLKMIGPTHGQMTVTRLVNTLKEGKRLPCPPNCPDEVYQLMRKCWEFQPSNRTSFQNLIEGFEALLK
Data set [5] in a line: Cytotoxicity against human Jurkat T cells after 48 hrs by WST1 assay. It counts as cell-based. The method in brief: as §1
Data set [6] has as its target Serine/threonine-protein kinase B-raf (Homo sapiens) (UniProt P15056). Nature of the data set: Binding affinity to BRAF (unknown origin) at 10 uM relative to control.
The target of data set [7] is Serine/threonine-protein kinase 10 (Homo sapiens) (UniProt O94804). Nature of the data set: Binding affinity to LOK (unknown origin) at 10 uM relative to control.
Serine/threonine-protein kinase 10 (Homo sapiens), sequence (O94804 whole entry, looked up): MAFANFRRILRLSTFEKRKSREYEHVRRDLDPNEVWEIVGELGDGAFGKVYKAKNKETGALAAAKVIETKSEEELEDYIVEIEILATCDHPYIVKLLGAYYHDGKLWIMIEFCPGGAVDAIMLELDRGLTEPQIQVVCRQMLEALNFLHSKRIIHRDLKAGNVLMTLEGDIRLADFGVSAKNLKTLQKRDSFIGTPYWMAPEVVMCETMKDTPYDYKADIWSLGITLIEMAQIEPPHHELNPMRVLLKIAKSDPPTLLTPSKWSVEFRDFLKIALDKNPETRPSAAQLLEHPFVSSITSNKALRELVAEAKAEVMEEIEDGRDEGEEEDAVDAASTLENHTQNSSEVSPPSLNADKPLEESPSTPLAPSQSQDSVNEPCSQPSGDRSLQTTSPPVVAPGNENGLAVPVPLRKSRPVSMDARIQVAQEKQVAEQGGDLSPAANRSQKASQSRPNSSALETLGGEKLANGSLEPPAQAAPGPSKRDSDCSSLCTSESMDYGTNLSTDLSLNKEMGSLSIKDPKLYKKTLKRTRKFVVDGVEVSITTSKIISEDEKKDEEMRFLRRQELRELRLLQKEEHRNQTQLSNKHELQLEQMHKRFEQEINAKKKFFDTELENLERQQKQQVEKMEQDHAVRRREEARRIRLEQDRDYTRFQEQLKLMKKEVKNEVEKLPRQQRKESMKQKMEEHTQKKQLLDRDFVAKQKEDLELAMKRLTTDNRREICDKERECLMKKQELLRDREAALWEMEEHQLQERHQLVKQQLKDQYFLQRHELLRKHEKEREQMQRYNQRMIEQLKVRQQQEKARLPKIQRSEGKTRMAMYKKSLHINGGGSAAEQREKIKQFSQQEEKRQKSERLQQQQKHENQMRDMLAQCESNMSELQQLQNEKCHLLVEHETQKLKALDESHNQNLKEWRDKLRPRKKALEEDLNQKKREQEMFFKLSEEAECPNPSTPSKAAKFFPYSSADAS
Data set [8] has as its target T1, Inhibitor of nuclear factor kappa-B kinase subunit beta (Homo sapiens) (UniProt O14920).
T1 sequence (whole entry): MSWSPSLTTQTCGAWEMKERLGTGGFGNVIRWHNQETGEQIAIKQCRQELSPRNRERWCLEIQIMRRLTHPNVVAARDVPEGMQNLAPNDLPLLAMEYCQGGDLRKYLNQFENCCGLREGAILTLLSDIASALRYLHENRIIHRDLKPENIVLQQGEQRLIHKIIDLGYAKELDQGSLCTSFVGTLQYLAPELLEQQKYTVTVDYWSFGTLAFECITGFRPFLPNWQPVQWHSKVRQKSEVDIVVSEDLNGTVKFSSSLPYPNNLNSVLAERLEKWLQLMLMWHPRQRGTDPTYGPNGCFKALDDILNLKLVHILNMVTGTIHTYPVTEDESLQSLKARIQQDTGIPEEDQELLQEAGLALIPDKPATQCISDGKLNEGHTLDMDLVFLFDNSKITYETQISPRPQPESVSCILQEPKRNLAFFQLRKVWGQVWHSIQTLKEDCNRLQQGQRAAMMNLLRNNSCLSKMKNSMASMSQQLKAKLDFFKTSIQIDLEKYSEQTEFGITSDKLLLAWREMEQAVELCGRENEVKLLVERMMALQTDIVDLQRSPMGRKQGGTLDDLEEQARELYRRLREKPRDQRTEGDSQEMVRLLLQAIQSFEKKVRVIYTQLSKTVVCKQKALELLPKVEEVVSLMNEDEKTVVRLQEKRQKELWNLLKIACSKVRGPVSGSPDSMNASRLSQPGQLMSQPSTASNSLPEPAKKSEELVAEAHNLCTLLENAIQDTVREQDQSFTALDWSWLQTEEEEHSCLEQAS
Nature of the data set: Binding affinity to IKKbeta (unknown origin) at 10 uM relative to control.

The target of data set [9] is T2, Receptor-interacting serine/threonine-protein kinase 4 (Homo sapiens) (UniProt P57078).
T2 sequence (whole entry): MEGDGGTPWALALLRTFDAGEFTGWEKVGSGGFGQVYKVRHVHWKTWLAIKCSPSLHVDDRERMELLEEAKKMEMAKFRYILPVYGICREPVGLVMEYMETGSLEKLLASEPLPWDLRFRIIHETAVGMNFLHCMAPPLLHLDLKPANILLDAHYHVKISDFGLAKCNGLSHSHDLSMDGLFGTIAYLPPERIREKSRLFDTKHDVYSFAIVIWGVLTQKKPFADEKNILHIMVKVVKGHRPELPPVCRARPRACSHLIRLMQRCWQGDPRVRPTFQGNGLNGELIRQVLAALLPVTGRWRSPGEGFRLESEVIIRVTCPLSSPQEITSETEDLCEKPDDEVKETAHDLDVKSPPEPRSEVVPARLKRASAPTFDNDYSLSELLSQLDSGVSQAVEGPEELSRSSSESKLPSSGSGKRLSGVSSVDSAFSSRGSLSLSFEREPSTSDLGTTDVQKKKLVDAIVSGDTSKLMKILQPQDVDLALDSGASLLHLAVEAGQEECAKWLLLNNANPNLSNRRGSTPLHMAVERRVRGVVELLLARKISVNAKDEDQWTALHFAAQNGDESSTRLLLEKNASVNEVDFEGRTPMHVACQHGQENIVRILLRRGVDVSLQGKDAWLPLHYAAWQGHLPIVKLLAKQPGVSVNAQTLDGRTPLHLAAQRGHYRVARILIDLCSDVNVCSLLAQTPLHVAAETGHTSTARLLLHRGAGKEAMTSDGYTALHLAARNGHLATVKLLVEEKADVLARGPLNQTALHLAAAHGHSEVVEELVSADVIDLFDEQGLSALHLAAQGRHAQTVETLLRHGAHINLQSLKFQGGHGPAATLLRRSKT
Nature of the data set: Binding affinity to RIPK4 (unknown origin) at 10 uM relative to control.

The nature of data set [10]: Immunosuppressive activity in human RPMI1788 cells cocultured with human PBMC assessed as inhibition of [3H]thymidine incorporation at 10 uM incubated for 6 days prior to [3H]thymidine addition measured after 18 hrs by liquid scintillation counting. The data set is classed as functional. Particulars: RPMI-1788. In outline: as §2
The test system of data set [11] is Serine/threonine-protein kinase B-raf (Homo sapiens), P15056 [V600E]. Nature of the data set: Binding affinity to BRAF V600E mutant (unknown origin) at 10 uM relative to control.
Serine/threonine-protein kinase B-raf (Homo sapiens), P15056 [V600E], sequence (P15056 whole entry V600E): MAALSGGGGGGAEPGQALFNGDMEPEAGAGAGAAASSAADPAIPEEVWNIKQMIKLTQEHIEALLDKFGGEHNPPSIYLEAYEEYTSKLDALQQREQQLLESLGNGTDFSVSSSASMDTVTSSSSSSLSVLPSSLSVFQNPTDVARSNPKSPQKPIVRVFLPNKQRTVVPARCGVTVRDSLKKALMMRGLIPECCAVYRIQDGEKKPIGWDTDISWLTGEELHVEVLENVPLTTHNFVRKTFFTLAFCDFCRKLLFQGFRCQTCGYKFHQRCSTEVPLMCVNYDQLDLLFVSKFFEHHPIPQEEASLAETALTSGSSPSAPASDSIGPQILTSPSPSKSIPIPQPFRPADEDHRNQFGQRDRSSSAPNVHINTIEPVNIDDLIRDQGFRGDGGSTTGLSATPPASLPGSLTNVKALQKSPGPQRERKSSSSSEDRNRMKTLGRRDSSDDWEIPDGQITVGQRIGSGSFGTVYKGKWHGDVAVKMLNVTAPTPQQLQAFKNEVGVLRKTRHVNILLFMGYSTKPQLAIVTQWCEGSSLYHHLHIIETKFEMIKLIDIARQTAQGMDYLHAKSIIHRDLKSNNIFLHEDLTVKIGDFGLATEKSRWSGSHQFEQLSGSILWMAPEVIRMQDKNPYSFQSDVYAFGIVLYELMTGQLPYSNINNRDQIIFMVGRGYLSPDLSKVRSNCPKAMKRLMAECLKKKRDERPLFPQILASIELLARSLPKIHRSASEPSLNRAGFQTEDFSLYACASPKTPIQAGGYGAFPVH
Data set [12] has as its target T3, Inhibitor of nuclear factor kappa-B kinase subunit alpha (Homo sapiens) (UniProt O15111).
T3 sequence (whole entry): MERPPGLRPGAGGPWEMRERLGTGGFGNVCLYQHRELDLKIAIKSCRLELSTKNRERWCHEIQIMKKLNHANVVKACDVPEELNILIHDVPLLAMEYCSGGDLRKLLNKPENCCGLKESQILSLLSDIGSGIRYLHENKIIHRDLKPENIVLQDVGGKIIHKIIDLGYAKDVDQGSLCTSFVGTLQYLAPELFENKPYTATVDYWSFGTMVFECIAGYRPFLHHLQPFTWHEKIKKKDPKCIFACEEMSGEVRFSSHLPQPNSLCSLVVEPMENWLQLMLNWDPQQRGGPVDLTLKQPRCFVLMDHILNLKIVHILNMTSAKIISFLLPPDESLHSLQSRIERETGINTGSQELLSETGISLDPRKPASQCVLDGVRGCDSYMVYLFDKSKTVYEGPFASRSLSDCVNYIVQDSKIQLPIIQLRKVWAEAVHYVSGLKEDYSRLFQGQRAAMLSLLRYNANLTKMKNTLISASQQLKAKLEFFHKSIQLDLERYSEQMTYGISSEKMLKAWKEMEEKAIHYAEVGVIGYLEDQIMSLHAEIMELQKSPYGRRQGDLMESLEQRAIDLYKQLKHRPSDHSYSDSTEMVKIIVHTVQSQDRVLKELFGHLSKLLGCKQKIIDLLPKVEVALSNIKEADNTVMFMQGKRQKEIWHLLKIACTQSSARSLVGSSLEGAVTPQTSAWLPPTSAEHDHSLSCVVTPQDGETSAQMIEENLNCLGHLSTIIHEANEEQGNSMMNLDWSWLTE
Nature of the data set: Binding affinity to IKKalpha (unknown origin) at 10 uM relative to control.

The target in data set [13] is Serine/threonine-protein kinase mTOR (Homo sapiens) (UniProt P42345). Nature of the data set: Inhibition of mTOR (unknown origin) at 10 uM.

Each structure is given as a SMILES string. Bounds are passed on as bounds.

Ribosomal protein S6 kinase alpha-6 (Homo sapiens), sequence (Q9UK32 whole entry): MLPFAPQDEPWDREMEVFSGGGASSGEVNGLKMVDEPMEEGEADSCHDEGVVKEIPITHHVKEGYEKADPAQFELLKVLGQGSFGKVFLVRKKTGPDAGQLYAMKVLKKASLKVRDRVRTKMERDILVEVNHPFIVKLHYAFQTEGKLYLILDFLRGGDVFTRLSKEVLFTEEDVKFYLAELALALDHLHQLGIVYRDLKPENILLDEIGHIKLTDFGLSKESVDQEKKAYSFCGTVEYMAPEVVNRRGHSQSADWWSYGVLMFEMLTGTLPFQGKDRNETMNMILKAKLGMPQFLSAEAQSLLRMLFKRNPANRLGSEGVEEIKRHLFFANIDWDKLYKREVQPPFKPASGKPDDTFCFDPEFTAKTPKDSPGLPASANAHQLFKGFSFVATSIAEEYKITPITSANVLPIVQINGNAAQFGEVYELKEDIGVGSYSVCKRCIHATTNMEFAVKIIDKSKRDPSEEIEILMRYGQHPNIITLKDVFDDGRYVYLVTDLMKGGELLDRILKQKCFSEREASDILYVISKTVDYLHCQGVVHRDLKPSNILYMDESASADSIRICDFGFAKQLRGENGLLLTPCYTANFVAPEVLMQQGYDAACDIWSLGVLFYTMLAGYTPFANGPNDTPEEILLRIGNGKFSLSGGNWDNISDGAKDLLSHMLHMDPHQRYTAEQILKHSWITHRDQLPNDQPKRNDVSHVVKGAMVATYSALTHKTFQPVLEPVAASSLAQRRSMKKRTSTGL
Serine/threonine-protein kinase B-raf (Homo sapiens), sequence (P15056 whole entry): as the sequence (P15056 whole entry V600E) above, with E600V counted along it

The term inhibition denotes the relative decrease from the control value, in per cent. For orientation: IC50 means the point on the concentration scale where inhibition reaches its midpoint. The CC50 is the concentration at which the toxic effect on the cells reaches its halfway point. With `COc1ccc(-c2nc(SCc3ccccc3)nc(N3CCOCC3)c2C#N)cc1`, the inhibition at 48 h, 10 µM in [1] amounted to 10%. In addition, the Activity in data set [2] was 35%; in data set [4] it was 39%; in data set [6], 34%; in [7], 45%; in data set [8], 48%; in data set [9], 43%. Moreover, the results for the Activity in [11] and in data set [12] were 28% and 44%, respectively. Also, the 50% inhibitory concentration (IC50) in data set [3] was 1.6 µM. The CC50 at 48 h in [5] is over 10 µM. In [10], the inhibition at 10 µM was determined as 90%. Further, the inhibition in data set [13] worked out at 10%.
In data set [1], `N#Cc1c(-c2ccccc2)nc(Nc2ccc(Cl)cc2)nc1N1CCCCC1` had an inhibition at 48 h, 10 µM of 9%. Further, the IC50 in [3] was 6.2 µM. Also, the half-maximal cytotoxic concentration (CC50) at 48 h in data set [5] is over 10 µM. For the same compound, the inhibition at 10 µM in data set [10] was 70%.
For `COc1ccc(-c2nc(SCc3ccccc3)nc(N3CCC(C(=O)c4ccccc4)CC3)c2C#N)cc1`, in that order: 2%, 2.1 µM, over 10 µM and 63%.
For `N#Cc1c(-c2ccc(Cl)cc2)nc(SCc2ccccc2)nc1N1CCC(C(=O)c2ccccc2)CC1`, in that order: 6%, 9.8 µM, over 10 µM and 55%.

Source of the values: ChEMBL document CHEMBL2331363, “Synthesis of a 2,4,6-trisubstituted 5-cyano-pyrimidine library and evaluation of its immunosuppressive activity in a Mixed Lymphocyte Reaction assay” (Bioorg Med Chem, 2013).
